pIC50: −log10 of the molar value.
Assays:
Histone deacetylase 1 = Histone deacetylase 1 (Homo sapiens, UniProt Q13547); test: Inhibition of recombinant full length human FLAG/His-tagged HDAC1 (1 to 482 residues) expressed in baculovirus infected insect cells using RHK-K(Ac)-AMC as substrate measured after 60 mins by fluorimetric assay
Procedure, shortened: (§1)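 Isoform assays run by an outside contractor. […] Trichostatin A tested in parallel the same way as control.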

NCI-H1975 [1] = test: Inhibition of IFNgamma-induced PD-L1 expression in human NCI-H1975 cells assessed as reduction in PD-L1 expression incubated for 48 hrs by Western blot analysis; type: functional, cell-based
Procedure, shortened: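 H1975 cells exposed to IFN-γ 20 ng/ml alone or together with compound at the indicated concentrations for 48 h. Lysates run on 10% reducing SDS-PAGE and transferred to nitrocellulose. Blocked in 5% milk/PBST, probed with mouse anti-PD-L1 for 1 h, HRP goat anti-mouse detected by ECL. β-actin used as loading control.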

Histone deacetylase 4 = Histone deacetylase 4 (Homo sapiens, UniProt P56524); test: Inhibition of recombinant N-terminal GST-tagged and C-terminal His-tagged human HDAC4 expressed in baculovirus infected insect cells using RHK-K(Ac)-AMC as substrate after 60 mins by fluorimetry analysis; procedure, shortened: as §1
[2] = target: Heat shock protein HSP 90-alpha (Homo sapiens, UniProt P07900); test: Inhibition of FITC-geldanamycin binding to recombinant human full-length C-terminal His-tagged HSP90alpha expressed in Escherichia coli after 3 hrs by fluorescence polarization assay
Histone deacetylase 9 = Histone deacetylase 9 (Homo sapiens, UniProt Q9UKV0); test: Inhibition of human HDAC9 using (Boc-Lys(trifluoroacetyl)-AMC) as substrate by fluorescence assay; procedure, shortened: as §1
Histone deacetylase 8 = Histone deacetylase 8 (Homo sapiens, UniProt Q9BY41); test: Inhibition of recombinant C-terminal His-fusion tagged and N-terminal Streptavidin2-tagged human HDAC8 (1 to 377 residues) expressed in insect cells using RHK-K(Ac)-AMC as substrate after 60 mins by fluorescence assay; procedure, shortened: as §1
Histone deacetylase 7 = Histone deacetylase 7 (Homo sapiens, UniProt Q8WUI4); test: Inhibition of recombinant human N-terminal GST-tagged HDAC7 (518 to 991 residues) expressed in baculovirus infected insect cells using Boc-K(Ac)-AMC as substrate after 90 mins by fluorimetry analysis; procedure, shortened: as §1
NCI-H1975 [3] = test: cells; type: functional; settings: Homo sapiens, NCI-H1975, 48 h
[4] = target: Histone deacetylase (Homo sapiens) (UniProt Q13547+O15379+Q9UBN7+Q92769+Q9UQL6+Q8WUI4+Q9BY41+Q96DB2+P56524+Q9UKV0+Q969S8); test: Inhibition of HDAC in human H1975 cells assessed as alpha tubulin acetylation after 24 hrs by Western blot analysis; type: cell-based
Procedure, shortened: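 Whole-cell lysates from H1975 cells after 24 h culture with compound at the indicated concentrations. Acetylated α-tubulin and acetylated histone H3 detected by immunoblot: SDS-PAGE, PVDF transfer, primary antibody overnight at 4°C, HRP secondary, ECL. Repeated at least three times.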

Chain of Histone deacetylase 8 (Q9BY41 whole entry, the tested form may be a part): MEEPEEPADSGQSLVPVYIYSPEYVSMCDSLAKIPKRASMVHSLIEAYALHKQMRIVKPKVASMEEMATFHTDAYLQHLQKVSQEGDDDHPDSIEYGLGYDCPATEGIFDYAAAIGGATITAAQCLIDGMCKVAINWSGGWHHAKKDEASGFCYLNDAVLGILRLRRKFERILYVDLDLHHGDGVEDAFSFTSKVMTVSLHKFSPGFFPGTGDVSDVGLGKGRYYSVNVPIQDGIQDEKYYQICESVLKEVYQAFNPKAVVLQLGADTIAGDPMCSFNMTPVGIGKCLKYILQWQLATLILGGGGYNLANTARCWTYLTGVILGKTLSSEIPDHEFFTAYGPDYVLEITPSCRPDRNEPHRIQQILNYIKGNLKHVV
Chain of Histone deacetylase 7 (Q8WUI4 whole entry, the tested form may be a part): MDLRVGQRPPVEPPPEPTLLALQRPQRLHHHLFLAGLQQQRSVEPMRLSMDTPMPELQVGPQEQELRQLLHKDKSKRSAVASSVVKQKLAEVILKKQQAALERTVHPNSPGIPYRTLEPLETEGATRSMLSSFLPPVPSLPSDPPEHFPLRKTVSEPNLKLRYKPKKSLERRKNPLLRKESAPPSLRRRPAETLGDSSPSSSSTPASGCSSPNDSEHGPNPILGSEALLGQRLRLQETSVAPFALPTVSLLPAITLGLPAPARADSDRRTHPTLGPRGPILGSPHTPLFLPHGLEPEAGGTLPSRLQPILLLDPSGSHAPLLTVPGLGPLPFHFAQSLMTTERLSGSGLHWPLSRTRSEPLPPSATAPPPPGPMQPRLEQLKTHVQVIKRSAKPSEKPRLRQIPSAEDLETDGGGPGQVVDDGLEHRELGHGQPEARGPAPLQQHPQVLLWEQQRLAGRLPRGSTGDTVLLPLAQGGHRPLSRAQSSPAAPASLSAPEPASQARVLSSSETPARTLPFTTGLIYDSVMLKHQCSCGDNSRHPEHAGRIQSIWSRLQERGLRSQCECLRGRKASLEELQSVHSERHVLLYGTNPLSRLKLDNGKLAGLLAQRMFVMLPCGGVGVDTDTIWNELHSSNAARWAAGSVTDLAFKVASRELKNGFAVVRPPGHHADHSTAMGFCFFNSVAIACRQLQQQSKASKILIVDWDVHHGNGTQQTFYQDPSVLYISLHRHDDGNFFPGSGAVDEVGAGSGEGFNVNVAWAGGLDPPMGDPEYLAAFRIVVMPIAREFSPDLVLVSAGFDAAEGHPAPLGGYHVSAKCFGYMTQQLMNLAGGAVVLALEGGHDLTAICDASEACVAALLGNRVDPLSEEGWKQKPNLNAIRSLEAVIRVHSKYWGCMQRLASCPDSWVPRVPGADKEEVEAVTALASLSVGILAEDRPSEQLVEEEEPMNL
Chain of Histone deacetylase 9 (Q9UKV0 whole entry, the tested form may be a part): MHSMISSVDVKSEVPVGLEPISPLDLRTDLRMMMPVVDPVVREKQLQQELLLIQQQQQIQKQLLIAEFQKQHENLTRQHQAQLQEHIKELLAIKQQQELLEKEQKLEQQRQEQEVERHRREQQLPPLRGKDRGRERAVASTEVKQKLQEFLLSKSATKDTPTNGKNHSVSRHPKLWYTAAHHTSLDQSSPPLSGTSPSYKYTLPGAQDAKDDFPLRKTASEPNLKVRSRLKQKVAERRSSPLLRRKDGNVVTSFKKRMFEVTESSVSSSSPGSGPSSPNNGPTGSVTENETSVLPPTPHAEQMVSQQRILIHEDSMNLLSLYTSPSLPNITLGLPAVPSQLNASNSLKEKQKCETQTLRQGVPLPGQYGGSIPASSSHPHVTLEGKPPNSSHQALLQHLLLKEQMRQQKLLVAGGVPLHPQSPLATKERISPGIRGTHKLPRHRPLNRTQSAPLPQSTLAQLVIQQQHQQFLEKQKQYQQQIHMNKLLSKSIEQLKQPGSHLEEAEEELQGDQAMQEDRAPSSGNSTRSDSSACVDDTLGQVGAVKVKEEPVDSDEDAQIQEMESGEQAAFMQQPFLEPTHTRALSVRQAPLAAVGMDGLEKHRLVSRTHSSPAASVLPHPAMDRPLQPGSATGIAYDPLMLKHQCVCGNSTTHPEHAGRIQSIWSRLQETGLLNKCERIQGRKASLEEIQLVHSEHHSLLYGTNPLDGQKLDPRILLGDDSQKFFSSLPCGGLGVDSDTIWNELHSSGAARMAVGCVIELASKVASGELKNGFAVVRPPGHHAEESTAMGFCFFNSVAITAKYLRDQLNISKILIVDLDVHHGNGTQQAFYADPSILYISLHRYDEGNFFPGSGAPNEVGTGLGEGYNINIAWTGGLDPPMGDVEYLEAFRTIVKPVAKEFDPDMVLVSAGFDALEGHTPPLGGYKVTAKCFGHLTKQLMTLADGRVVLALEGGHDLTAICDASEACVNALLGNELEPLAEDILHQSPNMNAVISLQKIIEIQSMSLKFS
Chain of Histone deacetylase 4 (P56524 whole entry): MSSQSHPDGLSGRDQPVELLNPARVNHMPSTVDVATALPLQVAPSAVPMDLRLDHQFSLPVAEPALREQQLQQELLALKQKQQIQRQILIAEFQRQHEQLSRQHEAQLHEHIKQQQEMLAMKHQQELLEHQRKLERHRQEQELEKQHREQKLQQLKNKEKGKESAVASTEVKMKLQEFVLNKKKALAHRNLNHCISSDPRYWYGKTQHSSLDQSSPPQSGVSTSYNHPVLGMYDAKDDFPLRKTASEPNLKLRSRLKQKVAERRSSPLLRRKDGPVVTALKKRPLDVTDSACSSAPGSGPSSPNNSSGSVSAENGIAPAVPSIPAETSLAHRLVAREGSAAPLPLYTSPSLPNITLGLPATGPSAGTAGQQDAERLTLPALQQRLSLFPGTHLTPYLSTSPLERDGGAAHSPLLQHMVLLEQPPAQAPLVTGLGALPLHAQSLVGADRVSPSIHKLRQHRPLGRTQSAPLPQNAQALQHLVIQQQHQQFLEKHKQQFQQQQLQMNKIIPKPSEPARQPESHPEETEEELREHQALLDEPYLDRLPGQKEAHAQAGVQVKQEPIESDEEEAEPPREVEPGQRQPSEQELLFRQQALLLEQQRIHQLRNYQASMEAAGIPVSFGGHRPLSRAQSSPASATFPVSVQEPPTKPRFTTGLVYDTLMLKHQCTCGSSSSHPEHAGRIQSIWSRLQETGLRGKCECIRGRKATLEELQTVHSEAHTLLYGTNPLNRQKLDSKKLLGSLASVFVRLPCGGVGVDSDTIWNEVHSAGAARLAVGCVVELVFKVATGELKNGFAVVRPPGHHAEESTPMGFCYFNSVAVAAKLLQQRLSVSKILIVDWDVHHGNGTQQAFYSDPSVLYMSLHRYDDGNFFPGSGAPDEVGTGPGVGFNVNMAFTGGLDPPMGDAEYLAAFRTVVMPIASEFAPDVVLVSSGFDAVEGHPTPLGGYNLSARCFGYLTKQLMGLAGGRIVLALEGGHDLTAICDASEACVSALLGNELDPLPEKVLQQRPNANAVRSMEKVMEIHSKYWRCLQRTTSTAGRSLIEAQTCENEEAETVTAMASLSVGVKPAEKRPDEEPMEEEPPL
Chain of Histone deacetylase 1 (Q13547 whole entry, the tested form may be a part, canonical isoform): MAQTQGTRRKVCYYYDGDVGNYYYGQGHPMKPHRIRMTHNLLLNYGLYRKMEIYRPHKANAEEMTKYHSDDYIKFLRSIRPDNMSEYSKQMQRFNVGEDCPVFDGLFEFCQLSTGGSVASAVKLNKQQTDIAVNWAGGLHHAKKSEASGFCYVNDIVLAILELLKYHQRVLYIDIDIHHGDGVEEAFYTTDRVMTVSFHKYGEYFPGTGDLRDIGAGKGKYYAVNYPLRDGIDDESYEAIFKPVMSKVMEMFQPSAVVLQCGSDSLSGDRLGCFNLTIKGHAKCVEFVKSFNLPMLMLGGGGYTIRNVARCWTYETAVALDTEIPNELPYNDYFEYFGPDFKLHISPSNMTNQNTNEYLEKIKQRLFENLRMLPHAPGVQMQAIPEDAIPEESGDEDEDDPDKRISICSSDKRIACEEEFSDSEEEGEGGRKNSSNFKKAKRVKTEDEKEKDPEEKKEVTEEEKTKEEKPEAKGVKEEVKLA

## CC(C)c1cc(C(=O)N(C)c2ccc(NC(=O)CCCCCCCC(=O)NO)cc2)c(O)cc1O
Histone deacetylase 1
  pIC50: 5.22
NCI-H1975 [1]
  inhibition: Dose-dependent effect
Histone deacetylase 4
  pIC50: < 5.00
[2]
  pIC50: 7.11
Histone deacetylase 9
  pIC50: < 5.00
Histone deacetylase 8
  pIC50: 5.47
Histone deacetylase 7
  pIC50: 5.19
NCI-H1975 [3]
  GI50: 0.4 µM
[4]
  inhibition: Dose-dependent effect

## CC(C)c1cc(C(=O)N(C)c2ccc(NC(=O)CCCCCCC(=O)NO)cc2)c(O)cc1O
Histone deacetylase 1
  pIC50: 5.88
NCI-H1975 [1]
  inhibition: Dose-dependent effect
Histone deacetylase 4
  pIC50: < 5.00
[2]
  pIC50: 6.82
Histone deacetylase 9
  pIC50: < 5.00
Histone deacetylase 8
  pIC50: 6.37
Histone deacetylase 7
  pIC50: < 5.00
NCI-H1975 [3]
  GI50: 0.69 µM
[4]
  inhibition: Dose-dependent effect
